# In ChEMBL document CHEMBL1944519 (Bioorg Med Chem, 2012):
# Biological target: T1, Steryl-sulfatase (Homo sapiens, UniProt P08842)
# T1 sequence (P08842 whole entry): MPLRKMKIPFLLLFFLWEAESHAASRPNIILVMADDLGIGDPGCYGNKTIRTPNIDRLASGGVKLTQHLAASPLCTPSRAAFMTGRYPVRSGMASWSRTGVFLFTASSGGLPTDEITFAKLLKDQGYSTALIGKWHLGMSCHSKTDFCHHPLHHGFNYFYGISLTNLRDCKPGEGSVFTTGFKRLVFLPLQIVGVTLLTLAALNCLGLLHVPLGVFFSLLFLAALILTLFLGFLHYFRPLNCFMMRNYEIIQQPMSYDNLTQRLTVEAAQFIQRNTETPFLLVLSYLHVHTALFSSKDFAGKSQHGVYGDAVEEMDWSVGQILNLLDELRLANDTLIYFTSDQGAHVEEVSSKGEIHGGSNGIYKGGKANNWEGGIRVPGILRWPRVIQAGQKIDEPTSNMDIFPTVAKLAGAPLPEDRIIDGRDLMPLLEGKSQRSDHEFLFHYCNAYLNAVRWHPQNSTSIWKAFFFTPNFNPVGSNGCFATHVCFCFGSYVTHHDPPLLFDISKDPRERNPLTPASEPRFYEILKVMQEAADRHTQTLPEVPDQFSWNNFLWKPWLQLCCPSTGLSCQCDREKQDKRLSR
# Assay: Mixed type inhibition of steroid sulfatase using 4-methylumbelliferyl sulfate as substrate by Lineweaver-Burk plot analysis
# How it was run: (§1)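 Kinetics used purified human placental STS at 10 nM final, 25 °C. Inhibitor was fixed at 75, 50 or 25 nM final (plus an inhibitor-free control) against 4-MUS from 83.3 to 500 μM final, in 0.1 M Tris-HCl pH 7.0. Initial rates (RFU/s) were measured by fluorescence in triplicate and plotted as Lineweaver–Burk. Slopes and intercepts were replotted with mixed-type equations to give Ki and αKi.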
row,SMILES,Ki
1,C[C@]12CC[C@@H]3c4ccc(O)cc4CC[C@H]3[C@@H]1CC[C@@H]2NS(=O)(=O)c1cccc(Br)c1,23 nM

# Biological target: T2, Steryl-sulfatase (Homo sapiens) (UniProt P08842)
# T2 sequence (whole entry): T1 sequence (P08842 whole entry)
# Assay: Ratio of 17beta-3'-trifluoromethylbenzylest radiol IC50 to compound IC50 for steroid sulfatase
row,SMILES,Ratio IC50
1,C[C@]12CC[C@@H]3c4ccc(O)cc4CC[C@H]3[C@@H]1CC[C@@H]2NS(=O)(=O)c1cccc(C(F)(F)F)c1,6

# Biological target: T1, Steryl-sulfatase
# Assay: Inhibition of steroid sulfatase using 4-methylumbelliferyl sulfate as substrate after 10 mins by spectrofluorimeter plate reader
# How it was run: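 Human placental STS, purified, used at 10 nM final with 200 μM 4-MUS (Km level). Assay buffer 0.1 M Tris-HCl pH 7.0, 0.01% Triton X-100, 5% DMSO, 25 °C. Inhibitor dilutions in DMSO/Tris (1:1), enzyme added last. 4-MU release read by fluorescence (ex 360, em 460) over 10 min, in triplicate. IC50 from percent activity vs log[I], fitted with a slope-factor equation plus background term.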
row,SMILES,IC50
1,C[C@]12CC[C@@H]3c4ccc(O)cc4CC[C@H]3[C@@H]1CC[C@@H]2NS(=O)(=O)c1ccc(Oc2ccccc2)cc1,39 nM
2,C[C@]12CC[C@@H]3c4ccc(O)cc4CC[C@H]3[C@@H]1CC[C@@H]2NS(=O)(=O)c1cccc(OC(F)(F)F)c1,74 nM
3,C[C@]12CC[C@@H]3c4ccc(O)cc4CC[C@H]3[C@@H]1CC[C@@H]2NS(=O)(=O)c1ccccc1,343 nM
4,CCCCc1ccc(S(=O)(=O)N[C@H]2CC[C@H]3[C@@H]4CCc5cc(O)ccc5[C@H]4CC[C@]23C)cc1,26 nM
5,C[C@]12CC[C@@H]3c4ccc(O)cc4CC[C@H]3[C@@H]1CC[C@@H]2NS(=O)(=O)c1ccc2ccccc2c1,20 nM
6,COc1cccc(S(=O)(=O)N[C@H]2CC[C@H]3[C@@H]4CCc5cc(O)ccc5[C@H]4CC[C@]23C)c1,193 nM
7,C[C@]12CC[C@@H]3c4ccc(O)cc4CC[C@H]3[C@@H]1CC[C@@H]2NS(=O)(=O)c1cccc(F)c1,112 nM
8,Cc1ccc(S(=O)(=O)N[C@H]2CC[C@H]3[C@@H]4CCc5cc(O)ccc5[C@H]4CC[C@]23C)cc1,207 nM
9,Cc1cccc(S(=O)(=O)N[C@H]2CC[C@H]3[C@@H]4CCc5cc(O)ccc5[C@H]4CC[C@]23C)c1,65 nM
10,C[C@]12CC[C@@H]3c4ccc(O)cc4CC[C@H]3[C@@H]1CC[C@@H]2NS(=O)(=O)c1cccc(C(F)(F)F)c1,23 nM
11,C[C@]12CC[C@@H]3c4ccc(O)cc4CC[C@H]3[C@@H]1CC[C@@H]2NS(=O)(=O)c1ccc(F)cc1,479 nM
12,Cc1ccc(S(=O)(=O)O[C@H]2CC[C@H]3[C@@H]4CCc5cc(O)ccc5[C@H]4CC[C@]23C)cc1,293 nM
13,Cc1ccc(S(=O)(=O)N[C@@H]2CC[C@H]3[C@@H]4CCc5cc(O)ccc5[C@H]4CC[C@]23C)cc1,341 nM
14,C[C@]12CC[C@@H]3c4ccc(O)cc4CC[C@H]3[C@@H]1CC[C@@H]2NS(=O)(=O)c1cccc(C#N)c1,137 nM
15,Cc1ccc(CS(=O)(=O)N[C@H]2CC[C@H]3[C@@H]4CCc5cc(O)ccc5[C@H]4CC[C@]23C)cc1,261 nM
16,C[C@]12CC[C@@H]3c4ccc(O)cc4CC[C@H]3[C@@H]1CC[C@@H]2NS(=O)(=O)c1ccc(Cl)cc1,271 nM
17,C[C@]12CC[C@@H]3c4ccc(O)cc4CC[C@H]3[C@@H]1CC[C@@H]2NS(=O)(=O)Cc1ccccc1,364 nM
18,C[C@]12CC[C@@H]3c4ccc(O)cc4CC[C@H]3[C@@H]1CC[C@@H]2NS(=O)(=O)c1ccc(C(F)(F)F)cc1,73 nM
19,C[C@]12CC[C@@H]3c4ccc(O)cc4CC[C@H]3[C@@H]1CC[C@@]2(O)Cc1ccc2ccccc2c1,120 nM
20,C[C@]12CC[C@@H]3c4ccc(O)cc4CC[C@H]3[C@@H]1CC[C@@]2(O)Cc1cccc(C(F)(F)F)c1,126 nM

# Continued by falling IC50, values first:
row,IC50,SMILES
1,749 nM,C[C@]12CC[C@@H]3c4ccc(O)cc4CC[C@H]3[C@@H]1CC[C@@H]2NC(=O)c1cccc(C(F)(F)F)c1
2,493 nM,C[C@]12CC[C@@H]3c4ccc(O)cc4CC[C@H]3[C@@H]1CC[C@@H]2NS(=O)(=O)c1ccccc1Br
3,190 nM,C[C@]12CC[C@@H]3c4ccc(O)cc4CC[C@H]3[C@@H]1CC[C@@H]2NS(=O)(=O)c1ccc(Br)cc1
4,90 nM,C[C@]12CC[C@@H]3c4ccc(O)cc4CC[C@H]3[C@@H]1CC[C@@H]2NS(=O)(=O)c1cccc([N+](=O)[O-])c1
5,67 nM,C[C@]12CC[C@@H]3c4ccc(O)cc4CC[C@H]3[C@@H]1CC[C@@H]2NS(=O)(=O)c1cccc(Cl)c1
6,62 nM,CC(C)c1ccc(S(=O)(=O)N[C@H]2CC[C@H]3[C@@H]4CCc5cc(O)ccc5[C@H]4CC[C@]23C)cc1
7,51 nM,CCCCCc1ccc(S(=O)(=O)N[C@H]2CC[C@H]3[C@@H]4CCc5cc(O)ccc5[C@H]4CC[C@]23C)cc1
8,44 nM,CCCc1ccc(S(=O)(=O)N[C@H]2CC[C@H]3[C@@H]4CCc5cc(O)ccc5[C@H]4CC[C@]23C)cc1
9,35 nM,C[C@]12CC[C@@H]3c4ccc(O)cc4CC[C@H]3[C@@H]1CC[C@@]2(O)Cc1ccc(-c2ccccc2)cc1
10,25 nM,C[C@]12CC[C@@H]3c4ccc(O)cc4CC[C@H]3[C@@H]1CC[C@@H]2NS(=O)(=O)c1cccc(Br)c1
11,18 nM,CC(C)(C)c1ccc(S(=O)(=O)N[C@H]2CC[C@H]3[C@@H]4CCc5cc(O)ccc5[C@H]4CC[C@]23C)cc1
12,9 nM,C[C@]12CC[C@@H]3c4ccc(O)cc4CC[C@H]3[C@@H]1CC[C@@H]2NS(=O)(=O)c1ccc(-c2ccccc2)cc1

# Biological target: T1, Steryl-sulfatase
# Assay: Inhibition of steroid sulfatase using 4-methylumbelliferyl sulfate as substrate by Lineweaver-Burk plot analysis
# How it was run: as §1
row,SMILES,Ki
1,C[C@]12CC[C@@H]3c4ccc(O)cc4CC[C@H]3[C@@H]1CC[C@@H]2NS(=O)(=O)c1cccc(Br)c1,23 nM
